The list is not random: actives were taken first. Their share in the collection is about 1.4%.
FXIIa inh 1536 = blocks human coagulation factor XIIa protease activity; purified FXIIa, Boc-QGR-AMC fluorogenic substrate, 2 h; inhibition, % at 5 µM; hit rate 0.3% among 220,000; in the data active = inhibition above about 40%;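 note: 0% = enzyme with no compound and 100% = blank without enzyme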
hK5 inh = kallikrein 5 (human) inhibition. hit rate 0.59% among 210,000. recombinant hK5, fluorogenic AMC substrate cleavage. inhibition, % at 5 µM. AID 873;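 active = inhibition of 40% or more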;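 note: 0% = enzyme controls without compound and 100% = no-enzyme blanks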
FXIa inh 1536 = inhibitors of human coagulation factor XIa. P03951. purified FXIa, Boc-Glu-Ala-Arg-AMC fluorogenic substrate. hit rate 0.14% among 220,000. inhibition, % at 5 µM;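 active = inhibition of at least 40%; inactive = inhibition below 40%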;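 note: fluorescence of freed AMC excited at 355 nm; 0% = enzyme without compound and 100% = no enzyme blank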
Target sequence (P03951 19-387 limits assumed): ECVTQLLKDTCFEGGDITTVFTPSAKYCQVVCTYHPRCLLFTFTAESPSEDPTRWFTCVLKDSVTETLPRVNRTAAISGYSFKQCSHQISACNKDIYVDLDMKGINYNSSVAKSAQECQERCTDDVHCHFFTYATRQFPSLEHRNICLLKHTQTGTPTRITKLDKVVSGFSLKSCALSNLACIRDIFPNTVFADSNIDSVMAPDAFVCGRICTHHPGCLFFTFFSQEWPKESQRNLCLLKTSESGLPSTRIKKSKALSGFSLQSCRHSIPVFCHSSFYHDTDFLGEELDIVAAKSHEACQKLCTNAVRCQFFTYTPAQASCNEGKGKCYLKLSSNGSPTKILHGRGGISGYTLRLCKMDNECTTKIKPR
Target sequence (P03951 388-625 limits assumed): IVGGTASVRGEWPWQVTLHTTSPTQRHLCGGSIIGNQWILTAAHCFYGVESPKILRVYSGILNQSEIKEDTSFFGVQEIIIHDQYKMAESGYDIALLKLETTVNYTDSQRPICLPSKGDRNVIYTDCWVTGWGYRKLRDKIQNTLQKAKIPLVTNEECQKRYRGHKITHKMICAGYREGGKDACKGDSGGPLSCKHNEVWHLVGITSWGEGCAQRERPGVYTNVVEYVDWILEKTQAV
Thrombin inh = blocks human thrombin protease activity | inhibition, % at 5 µM | alpha-thrombin, Boc-VPR-AMC fluorogenic substrate cleavage | hit rate 0.26% among 220,000 | AID 1046;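 active = inhibition at or above 40%; inactive = inhibition below 40%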;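 note: 0% = enzyme with no compound and 100% = wells without enzyme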
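System: human alpha-thrombin protein; Compound dosing: one concentration per compound, 5 µM, with 0.2% DMSO; Timing: reaction at room temperature; Technique: AMC fluorescence, 355/460 nm; Controls: enzyme without compound as high, wells lacking enzyme as low.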
Calpain2 inh = blocks pig calpain II enzyme activity; inhibition, % at 16 µM; purified calpain II, fluorogenic peptide substrate, 30 min; hit rate 0.37% among 220,000; AID 1236;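 active = inhibition above about 50%, limit read from the data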
Furin inh = inhibitors of human furin; P09958; purified furin, fluorogenic substrate cleavage; inhibition, % at 20 µM or 30 µM; hit rate 0.061% among 220,000; AID 463115; in the data active = inhibition above about 25%
Active calls of the source: *; i = inactive; . = not tested or not shown.

SMILES | FXIIa inh 1536 | hK5 inh | FXIa inh 1536 | Thrombin inh | Calpain2 inh | Furin inh
CCn1nc(C)c(Br)c1C(=O)Sc1ccccc1Cl | 3 | 4 | 2 | 0 | -15 | -16
O=C1OC(c2cccc([N+](=O)[O-])c2)C2(CCCC2)C(=O)C12CCCCC2 (stereo not given) | 20 | 16 | 19 | 28 | 53* | -14
CC1OC(O[C@H]2CC[C@]3(C)C4C=C[C@]56OC[C@@]7(CC[C@@H](C)[C@H](C)C75)[C@H](O)C[C@@]6(C)[C@]4(C)CC[C@H]3C2(C)C)C(OC2OC(CO)C(O)C(O)C2OC2OCC(O)C(O)C2O)C(O)C1O (stereo not given in full) | 4 | 0 | 0 | 55* | -52 | -19
CC1(C)C(=O)OC(c2c(F)c(F)c(F)c(F)c2F)C2(CCCCC2)C1=O (stereo not given) | 9 | -14 | 2 | 3 | 57* | -18
COC(C[C@@H](O)C[C@H](O)[C@@H](C)OCc1ccccc1)OC | 6 | 4 | 2 | -3 | -4 | -30
Cn1ccnc1C1CCCCN1C(=O)c1cc(COc2ccc(F)cc2F)on1 (stereo not given) | 1 | 1 | -2 | -3 | 6 | 1
OCCCCCN=c1cc(-c2ccccc2)oc2ccc(Cl)cc12 | 13 | 69* | 6 | 60* | 18 | -2
CCN(CC)CCNC(=O)c1cc2cc(Br)ccc2s1 | 7 | -2 | 3 | . | -6 | -32
Cc1ccc(C)c(NC(=O)/C(C#N)=C/c2cn(CC(=O)NCc3ccco3)c3ccccc23)c1 | 1 | 46* | 12 | 31 | 30 | -18
CCOC(=O)c1sc(NS(=O)(=O)c2cc(C)ccc2C)nc1C | 22 | 40* | 14 | 30 | 4 | -13
Cn1nccc1-c1cc(Cl)cc(Cl)c1O | 0 | -7 | -8 | 73* | 20 | -2
Cn1nc(C(=O)Nc2nc(-c3ccc(F)cc3)cs2)ccc1=O | 39 | 61* | 105* | 2 | 9 | -3
Cc1cc(C)nc(NS(=O)(=O)c2ccc(NC(=O)C3CC(=O)N(c4ccccc4)C3)cc2)n1 (stereo not given) | 31 | 60* | 12 | 34 | 20 | -1
COc1ccc(C2C(=O)c3ccccc3C2=O)cc1 | 12 | -10 | 2 | -6 | -1 | -11
Cc1cc(Br)ccc1OCC(=O)NNC(=O)C(=O)Nc1ccccc1 | 5 | -1 | -4 | -11 | -69 | -24
O=C(c1ccco1)N1CCN(C(=O)N2c3ccccc3Sc3ccccc32)CC1 | 5 | 43* | 10 | 104* | 4 | -17
COc1cc(CNc2nc(C)c([N+](=O)[O-])c(C)c2C#N)cc(OC)c1 | 9 | -3 | -5 | -1 | 66* | -6
CC(c1ccccc1C(O)(c1ccccc1)c1ccccc1)N(C)C (stereo not given) | 9 | -9 | 9 | 0 | 5 | -9
CCN(CC)CCc1c(C)[nH]c(C(=O)OCc2ccccc2)c1C | 8 | -12 | 8 | -5 | 58* | -16
COc1cc(-c2nnco2)cc(OC)c1OC | 47* | 38 | 34 | -2 | 17 | -5
O=C(COc1ccc(Cl)cc1Cl)N1CCN(c2ccccn2)CC1 | 3 | -5 | -5 | -7 | -14 | -11
Cc1ncsc1CCOC(=O)C12CC3CC(CC(C3)C1)C2 | 20 | -5 | 6 | 5 | 67* | -18
Cc1ccc(C(C)C)c(OC/C(O)=C(\C#N)c2nc3ccccc3[nH]2)c1 | 5 | -18 | -2 | -5 | -7 | -15
Cc1nc(-c2ccccc2)sc1C(=O)CSc1ccc(Cl)cc1 | 4 | -11 | -10 | 9 | 64* | -20
CC(C)(C)C(=O)N1NC(=Nc2ccccc2)SC1(C)C | 40* | 34 | 31 | 6 | 16 | -5
SMILES | FXIIa inh 1536 | hK5 inh | FXIa inh 1536 | Thrombin inh | Calpain2 inh | Furin inh
O=S(=O)(Nc1ccccn1)c1cccs1 | 1 | -3 | -3 | -8 | -43 | -16
CC(=O)Nc1ccc(NC(=O)CSc2nccn2Cc2ccccc2)cc1 | 3 | 57* | 4 | 15 | 17 | -15
Cc1noc(C)c1COc1ccc(C(=O)OCC(=O)NC23CC4CC(CC(C4)C2)C3)cc1 | 14 | 5 | 6 | 1 | 17 | -14
Cc1ccccc1Nc1scc(-c2ccc(Cl)cc2)[n+]1-c1ccccc1C | 2 | -3 | -3 | -15 | 50* | 0
COc1cccc(F)c1C(C[N+](=O)[O-])c1c(N)n(C)c(=O)n(C)c1=O (stereo not given) | 13 | 2 | 2 | 2 | -15 | -19
COc1cc(NC(=O)CCCl)cc(-n2cnnn2)c1 | 11 | 6 | 1 | 1 | 32 | -29
O=C(c1cccc(Cl)c1)N1CCN(Cc2ccccc2F)CC1 | 3 | 94* | -3 | 23 | -4 | -43
Cc1cc(NC(=O)CSc2nc3ccsc3c(=O)n2CCCC(=O)NCCc2ccccc2)no1 | 15 | -7 | 4 | -5 | 50* | -6
N#Cc1sc2nc(-c3ccccc3)cc(C(F)(F)F)c2c1N | 23 | 24 | 26 | 50* | -48 | -6
CCc1nc2sc3c(O)cc(=O)[nH]c3c2cc1C | 12 | . | 4 | 1 | -287 | -39
Cc1cccc(Cn2c(=O)n(CCCC(=O)NCc3ccco3)c(=O)c3ccccc32)c1 | 5 | -13 | -3 | -4 | 2 | -6
CNC(=S)N(Cc1ccccc1)Cc1cccnc1 | 9 | 0 | 1 | 2 | -24 | -24
Cc1ccc(CN(CC(=O)NC2CCCC2)C(=O)CSc2nnc(COc3ccccc3)o2)cc1 | 14 | 4 | 8 | -4 | 17 | 25*
O=C1C=C(Nc2ccc(O)cc2)C(=O)c2ccccc21 | 9 | -4 | -4 | 0 | 58* | -16
COc1ccc(CSc2ncn[nH]2)cc1[N+](=O)[O-] | 7 | -5 | 2 | 0 | -5 | -16
CN(C)C(=O)C1Cc2ccccc2CN1S(=O)(=O)c1cccs1 (stereo not given) | 7 | -2 | 6 | -7 | 14 | -11
O=C1Nc2c(c(=O)[nH]c(=O)n2-c2ccccc2)C1(Nc1ncccn1)C(F)(F)F (stereo not given) | 32 | 156* | 15 | 13 | -6 | -22
COc1ccc(NS(=O)(=O)c2ccc(NC(=S)NC(=O)C(C)C)cc2)cc1 | -7 | -3 | -8 | -7 | 2 | -25
CCOC(=O)c1sc2ncn(/N=C/c3cccnc3)c(=O)c2c1C | -2 | 7 | -12 | -5 | 19 | -11
CC1=C(C(=O)N2CCCCC2)C(c2cccs2)C2=C(CCCC2=O)N1 (stereo not given) | -6 | 138* | -4 | 2 | . | -15
COc1ccc(NC(=O)C2CCCN2S(=O)(=O)c2ccc(C)cc2)cc1 (stereo not given) | 15 | -10 | 2 | -1 | -46 | -22
O=C(N=Nc1c(O)[nH]c2ccc([N+](=O)[O-])cc12)c1cc(-c2ccccc2Cl)nc2ccccc12 | 6 | -93 | 6 | 6 | 69* | -9
Cc1cc(C)cc(NC(=S)N(Cc2cccc(Br)c2)CC2CCC(C(=O)O)CC2)c1 (stereo not given) | 13 | -6 | 3 | -8 | -85 | -14
CN(C)c1ccc(CN(C(=O)COc2ccc(F)cc2)C2CCS(=O)(=O)C2)cc1 (stereo not given) | 14 | -7 | 5 | 4 | -15 | -16
COc1cc(N/C=C(\C(C)=O)c2ccccc2)cc(OC)c1 | 3 | -17 | -7 | 8 | 65* | -8
CN(N)C(=S)Nc1ccc(Cl)cc1 | -2 | -7 | 2 | -8 | 8 | -16

Screening results (PubChem)
